From ChEMBL document CHEMBL3244000, “Aromatic hydroxylation of beta-adrenergic antagonists. Formation of 4'- and 5'-hydroxy-1-(isopropylamino)-3-[2'-allyloxy)phenoxy]-2-propanol from oxprenolol” (J Med Chem, 1979) come the findings set out here.

Data set [1] can be described thus: Drug level in Sprague-Dawley rat urine treated with oxprenolol hydrochloride at 20 mg/kg, ip measured after 24 hrs by GC-CIMS analysis. Format: ADME, organism-based. Also noted: dose 20 mg/kg, route intraperitoneal. The conditions noted are these: in vivo. An outline of the steps: (§1)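 Six male Sprague-Dawley rats (120 g) were given oxprenolol hydrochloride ip at 20 mg/kg (4 mg/mL in sterile isotonic water). Urine was collected over 24 h in metabolic cages and pooled, then incubated overnight at 37 °C with 9200 units β-glucuronidase in pH 5.0 acetate buffer. Extract was methylated with diazomethane and TFA-derivatized. GC-CIMS monitored QM ions; isomer ratio was taken from the total ion current tracings.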

Data set [2] in a line: Drug level in Sprague-Dawley rat urine treated with oxprenolol hydrochloride at 20 mg/kg, ip measured after 24 hrs by GC-CIMS analysis in presence of beta-glucuronidase and CH2N2. In kind it is ADME, organism-based. Also noted: dose 20 mg/kg, route intraperitoneal. The conditions noted are these: in vivo. An outline of the steps:
as §1

Regarding `C=CCOc1cc(O)ccc1OCC(O)CNC(C)C` (centres undefined), in data set [1], the Drug excretion result was “metabolite_detected”. As to `C=CCOc1ccc(O)cc1OCC(O)CNC(C)C` (centres undefined), the Drug excretion entry in data set [1] is “metabolite_detected”. Consider `C=CCOc1cc(OC)ccc1OCC(O)CNC(C)C` (centres undefined), for which the Drug excretion entry in data set [2] was “metabolite_detected”. For the compound `C=CCOc1ccc(OC)cc1OCC(O)CNC(C)C` (centres undefined), in data set [2], the Drug excretion entry is listed as “metabolite_detected”.
